Experimental findings from ChEMBL document CHEMBL2086248, “Synthesis of some novel 1-(2-naphthyl)-2-(imidazol-1-yl)ethanone oxime ester derivatives and evaluation of their anticonvulsant activity” (Eur J Med Chem, 2012) are described below.

Data set [1] relates to Mus musculus. Put plainly: Anticonvulsant activity in mouse assessed as protection against maximal electroshock-induced seizures at 100 mg/kg, ip after 0.5 hrs. Set-up: dose 100 mg/kg. Type of data set: functional, organism-based. The gist of the method: (§1)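 Swiss albino mice (20-24 g) received an ip suspension in 30% aqueous PEG 400 and were tested 0.5 h and 4 h after dosing. Shock was delivered through corneal electrodes from a constant current unit, with 0.9% saline dropped into the eyes first. Protection meant abolition of the hind limb tonic extension. Scored as number protected/number tested, one mouse per dose and time.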
In general terms: The maximal electroshock test induces tonic seizures with an electrical stimulus.

In data set [2] the test system is Mus musculus. As to the kind of experiment: Anticonvulsant activity in mouse assessed as protection against subcutaneous pentylenetetrazole-induced seizures at 30 mg/kg, ip after 0.5 hrs. Also on record: dose 30 mg/kg. Type of data set: functional, organism-based. The procedure, abridged:
(§2)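 Swiss albino mice (20-24 g) were dosed ip with a suspension in 30% aqueous PEG 400 and challenged 0.5 h or 4 h later. Protection meant no threshold seizure (clonic spasms lasting at least 5 s). Scored as number protected/number tested, one mouse per dose and time.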

For data set [3], the system named is Mus musculus. As to the kind of experiment: Neurotoxicity in mouse assessed as motor impairment at 30 mg/kg, ip after 0.5 hrs by rotarod test. Set-up: dose 30 mg/kg, route intraperitoneal. Conditions: in vivo. Format: toxicity, organism-based. The procedure, abridged:
(§3)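 Swiss albino mice (20-24 g) were dosed ip with a suspension in 30% aqueous PEG 400 and tested 0.5 h or 4 h later. They were placed on a knurled wooden rod 1 inch in diameter, rotating at 6 rpm. Toxicity meant failure to stay on the rod for at least 1 min in each of three trials. Scored as number toxic/number tested (4 mice at 0.5 h, 2 at 4 h).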

For data set [4], the system named is Mus musculus. Put plainly: Anticonvulsant activity in mouse assessed as protection against maximal electroshock-induced seizures at 30 mg/kg, ip after 4 hrs. Format: functional, organism-based. Also on record: dose 30 mg/kg. The procedure, abridged: as §1
In data set [5] the test system is Mus musculus. As to the kind of experiment: Neurotoxicity in mouse assessed as mortality at 300 mg/kg, ip after 4 hrs by rotarod test. To be noted: in vivo. Format: toxicity, organism-based. Set-up: dose 300 mg/kg, route intraperitoneal. In general terms: The rotarod test checks motor coordination on a turning rod.
Data set [6] concerns Mus musculus. As to the kind of experiment: Anticonvulsant activity in mouse assessed as protection against subcutaneous pentylenetetrazole-induced seizures at 300 mg/kg, ip after 0.5 hrs. Format: functional, organism-based. Also on record: dose 300 mg/kg. The gist of the method:
as §2

Data set [7] concerns Mus musculus. Put plainly: Neurotoxicity in mouse assessed as mortality at 300 mg/kg, ip after 0.5 hrs by rotarod test. Format: toxicity, organism-based. Set-up: dose 300 mg/kg, route intraperitoneal. Conditions: in vivo.
The test system of data set [8] is Mus musculus. As to the kind of experiment: Anticonvulsant activity in mouse assessed as protection against subcutaneous pentylenetetrazole-induced seizures at 100 mg/kg, ip after 4 hrs. Format: functional, organism-based. Set-up: dose 100 mg/kg. The procedure, abridged:
as §2

In data set [9] the test system is Mus musculus. Put plainly: Anticonvulsant activity in mouse assessed as protection against subcutaneous pentylenetetrazole-induced seizures at 30 mg/kg, ip after 4 hrs. Format: functional, organism-based. Set-up: dose 30 mg/kg. The gist of the method:
as §2

In data set [10] the test system is Mus musculus. As to the kind of experiment: Neurotoxicity in mouse assessed as motor impairment at 100 mg/kg, ip after 4 hrs by rotarod test. Set-up: dose 100 mg/kg, route intraperitoneal. Conditions: in vivo. Format: toxicity, organism-based. The procedure, abridged: as §3
The subject of data set [11] is Mus musculus. Put plainly: Anticonvulsant activity in mouse assessed as protection against maximal electroshock-induced seizures at 300 mg/kg, ip after 4 hrs. Format: functional, organism-based. Set-up: dose 300 mg/kg. The gist of the method:
as §1

Data set [12] deals with Mus musculus. Put plainly: Anticonvulsant activity in mouse assessed as protection against maximal electroshock-induced seizures at 100 mg/kg, ip after 4 hrs. Format: functional, organism-based. Also on record: dose 100 mg/kg. The procedure, abridged: as §1
Data set [13] concerns Mus musculus. As to the kind of experiment: Anticonvulsant activity in mouse assessed as protection against subcutaneous pentylenetetrazole-induced seizures at 100 mg/kg, ip after 0.5 hrs. Format: functional, organism-based. Set-up: dose 100 mg/kg. The procedure, abridged:
as §2

Data set [14] has as its system Mus musculus. Put plainly: Neurotoxicity in mouse assessed as motor impairment at 30 mg/kg, ip after 4 hrs by rotarod test. To be noted: in vivo. Also on record: dose 30 mg/kg, route intraperitoneal. Type of data set: toxicity, organism-based. The procedure, abridged: as §3
For data set [15], the system named is Mus musculus. As to the kind of experiment: Anticonvulsant activity in mouse assessed as protection against maximal electroshock-induced seizures at 300 mg/kg, ip after 0.5 hrs. Format: functional, organism-based. Set-up: dose 300 mg/kg. The procedure, abridged: as §1
Data set [16] concerns Mus musculus. Put plainly: Neurotoxicity in mouse assessed as motor impairment at 100 mg/kg, ip after 0.5 hrs by rotarod test. Format: toxicity, organism-based. Set-up: dose 100 mg/kg, route intraperitoneal. To be noted: in vivo. The gist of the method:
as §3

Data set [17] has as its system Mus musculus. As to the kind of experiment: Anticonvulsant activity in mouse assessed as protection against maximal electroshock-induced seizures at 30 mg/kg, ip after 0.5 hrs. Type of data set: functional, organism-based. Set-up: dose 30 mg/kg. The gist of the method:
as §1

For data set [18], the system named is Mus musculus. As to the kind of experiment: Anticonvulsant activity in mouse assessed as protection against subcutaneous pentylenetetrazole-induced seizures at 300 mg/kg, ip after 4 hrs. Format: functional, organism-based. Also on record: dose 300 mg/kg. The gist of the method: as §2
Data set [19] relates to Mus musculus. Put plainly: Neurotoxicity in mouse assessed as motor impairment at 300 mg/kg, ip after 4 hrs by rotarod test. Format: toxicity, organism-based. Set-up: dose 300 mg/kg, route intraperitoneal. To be noted: in vivo. The gist of the method:
as §3

Data set [20] relates to Mus musculus. As to the kind of experiment: Neurotoxicity in mouse assessed as motor impairment at 300 mg/kg, ip after 0.5 hrs by rotarod test. Format: toxicity, organism-based. Set-up: dose 300 mg/kg, route intraperitoneal. To be noted: in vivo. The procedure, abridged:
as §3

The structures appear in SMILES notation. Active and inactive are the calls of the source.

With `O=C(CCC(=O)c1ccccc1)O/N=C(\Cn1ccnc1)c1ccc2ccccc2c1`, the outcome in the data set on Mus musculus [1], in the data set with Mus musculus [4], in the data set on Mus musculus [12] and in the data set with Mus musculus [17] was Active. Besides, the outcome in the data set with Mus musculus [2], in the data set with Mus musculus [6], in the data set with Mus musculus [8], with Mus musculus [9], in the data set on Mus musculus [11] and with Mus musculus [13] was inactive. For the same molecule, in the data set on Mus musculus [15], the outcome was inactive. The Activity entry is given as “Non-toxic” with Mus musculus [3]; “Toxic” with Mus musculus [5]; “Toxic” in the data set on Mus musculus [7]; “Non-toxic” in the data set with Mus musculus [10]; “Non-toxic” in the data set on Mus musculus [14]; “Non-toxic” in the data set with Mus musculus [16].
With `O=C(O/N=C(\Cn1ccnc1)c1ccc2ccccc2c1)c1cccc(Br)c1`, the result with Mus musculus [1] and in the data set on Mus musculus [15] was Active. The outcome in the data set on Mus musculus [2], with Mus musculus [4], in the data set on Mus musculus [18], in the data set with Mus musculus [6], in the data set on Mus musculus [8] and in the data set with Mus musculus [9] was inactive. The outcome in the data set with Mus musculus [11], in the data set on Mus musculus [12], in the data set on Mus musculus [13] and in the data set with Mus musculus [17] was inactive. Also, the Activity result in the data set on Mus musculus [3], with Mus musculus [19], with Mus musculus [20], in the data set on Mus musculus [10], with Mus musculus [14] and in the data set with Mus musculus [16] was “Non-toxic” throughout.
For the molecule `O=C1NC(=O)C(c2ccccc2)(c2ccccc2)N1` [PHENYTOIN], the result in the data set on Mus musculus [1], with Mus musculus [4], in the data set on Mus musculus [11], in the data set with Mus musculus [12], in the data set on Mus musculus [15] and in the data set with Mus musculus [17] was Active. Also, the result with Mus musculus [2], in the data set on Mus musculus [18], with Mus musculus [6], in the data set on Mus musculus [8], with Mus musculus [9] and in the data set on Mus musculus [13] was inactive. Besides, the Activity result with Mus musculus [3] is “Non-toxic”; in the data set with Mus musculus [19], “Toxic”; with Mus musculus [20], “Toxic”; in the data set with Mus musculus [10], “Toxic”; in the data set with Mus musculus [14], “Non-toxic”; with Mus musculus [16], “Non-toxic”.
Consider `O=C(O/N=C(\Cn1ccnc1)c1ccc2ccccc2c1)c1ccc(Cl)cc1`, for which the result in the data set on Mus musculus [1], in the data set on Mus musculus [2], with Mus musculus [4], in the data set on Mus musculus [6], in the data set with Mus musculus [11] and in the data set with Mus musculus [12] was inactive. In addition, the outcome in the data set on Mus musculus [13], with Mus musculus [15] and with Mus musculus [17] was inactive. Also, the Activity entry with Mus musculus [3], in the data set with Mus musculus [19], in the data set on Mus musculus [20], with Mus musculus [10], in the data set on Mus musculus [14] and in the data set with Mus musculus [16] was “Non-toxic” in each case. Further, the result with Mus musculus [18], in the data set on Mus musculus [8] and in the data set with Mus musculus [9] was Active.
For `Cl.O=C(/C=C/c1ccccc1)O/N=C(\Cn1ccnc1)c1ccc2ccccc2c1`, the result with Mus musculus [1], in the data set with Mus musculus [15] and in the data set with Mus musculus [17] was Active. Moreover, the result in the data set with Mus musculus [2], with Mus musculus [4], in the data set on Mus musculus [18], with Mus musculus [6], in the data set with Mus musculus [8] and in the data set on Mus musculus [9] was inactive. Also, the outcome in the data set on Mus musculus [11], in the data set with Mus musculus [12] and with Mus musculus [13] was inactive. Besides, the Activity result in the data set on Mus musculus [3], with Mus musculus [19], in the data set with Mus musculus [20], in the data set on Mus musculus [10], with Mus musculus [14] and with Mus musculus [16] was “Non-toxic” each time.
On to `NC(=O)N1c2ccccc2C=Cc2ccccc21` [CARBAMAZEPINE], for which the outcome with Mus musculus [1], with Mus musculus [18], in the data set with Mus musculus [6], with Mus musculus [8], with Mus musculus [11] and with Mus musculus [12] was Active. Moreover, the outcome with Mus musculus [15] and in the data set on Mus musculus [17] was Active. The result in the data set on Mus musculus [2], in the data set with Mus musculus [4], in the data set with Mus musculus [9] and with Mus musculus [13] was inactive. Moreover, the Activity entry with Mus musculus [3] is given as “Non-toxic”; in the data set on Mus musculus [19] it was “Non-toxic”; in the data set with Mus musculus [20], “Toxic”; in the data set with Mus musculus [10] it was “Non-toxic”; in the data set on Mus musculus [14] it was “Non-toxic”; in the data set on Mus musculus [16], “Non-toxic”.
Turning to `C/C=C(\C)C(=O)O/N=C(\Cn1ccnc1)c1ccc2ccccc2c1.Cl`, the outcome in the data set on Mus musculus [1], in the data set with Mus musculus [2], in the data set on Mus musculus [4], in the data set on Mus musculus [6], in the data set on Mus musculus [8] and with Mus musculus [9] was inactive. Besides, the result in the data set with Mus musculus [11], in the data set on Mus musculus [12], with Mus musculus [13], in the data set with Mus musculus [15] and with Mus musculus [17] was inactive. In addition, the Activity result in the data set with Mus musculus [3], with Mus musculus [19], with Mus musculus [20], with Mus musculus [10], with Mus musculus [14] and with Mus musculus [16] was “Non-toxic” in each case. Also, the outcome in the data set on Mus musculus [18] was Active.
Consider `CCCC(=O)O/N=C(\Cn1ccnc1)c1ccc2ccccc2c1.Cl`, for which the result with Mus musculus [1], in the data set on Mus musculus [18], in the data set with Mus musculus [11], in the data set with Mus musculus [15] and with Mus musculus [17] was Active. In addition, the outcome with Mus musculus [2], in the data set with Mus musculus [4], in the data set with Mus musculus [6], in the data set on Mus musculus [8], in the data set on Mus musculus [9] and in the data set on Mus musculus [12] was inactive. Besides, the result with Mus musculus [13] was inactive. In addition, the Activity entry in the data set with Mus musculus [3] is “Non-toxic”; in the data set on Mus musculus [19], “Non-toxic”; in the data set with Mus musculus [20], “Toxic”; in the data set with Mus musculus [10], “Non-toxic”; in the data set with Mus musculus [14] it was “Non-toxic”; with Mus musculus [16], “Non-toxic”.
